Activity calls are given as the source filed them. The calls are words filed in the database; no cut-off is given here.
What was measured:
U-87 MG [1] = experiment: Antiproliferative activity against human U87 cells assessed as reduction in cell viability at 1 uM after 72 hrs by CellTiter Glo assay; format: functional, cell-based; details: U-87MG ATCC
HCT-116 [2] = experiment: Antiproliferative activity against human HCT-116 cells assessed as reduction in cell viability at 1 uM after 72 hrs by CellTiter Glo assay; format: functional, cell-based
A549 [3] = experiment: Antiproliferative activity against human A549 cells assessed as reduction in cell viability at 1 uM after 72 hrs by CellTiter Glo assay; format: functional, cell-based
U-87 MG [4] = experiment: Antiproliferative activity against human U87 cells assessed as reduction in cell viability at 10 uM after 72 hrs by CellTiter Glo assay; format: functional, cell-based; details: U-87MG ATCC
HCT-116 [5] = experiment: Antiproliferative activity against human HCT-116 cells assessed as reduction in cell viability at 10 uM after 72 hrs by CellTiter Glo assay; format: functional, cell-based
A549 [6] = experiment: Antiproliferative activity against human A549 cells assessed as reduction in cell viability at 10 uM after 72 hrs by CellTiter Glo assay; format: functional, cell-based
A549 [7] = experiment: Antiproliferative activity against human A549 cells assessed as reduction in cell viability after 72 hrs by CellTiter Glo assay; format: functional, cell-based; details: A549, 72 h
Outline: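 A549 cells (ATCC) grown in RPMI 1640 with 10% FCS and 1% L-glutamine at 37 °C under 5% CO2. Seeded at 3 × 10³ cells/well and cultured 24 h, then given 10 final concentrations from serial dilution in medium; vehicle controls. After 72 h, viability read by CellTiter-Glo luminescence. Run in triplicate; IC50 from four- or five-parameter logistic fits.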

U-87 MG [8] = experiment: Antiproliferative activity against human U87 cells assessed as reduction in cell viability after 72 hrs by CellTiter Glo assay; format: functional, cell-based, U-87MG ATCC
Outline: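 U87-MG glioblastoma cells (ATCC) grown in DMEM with 10% FCS and 1% L-glutamine at 37 °C under 5% CO2. Seeded at 3 × 10³ cells/well, cultured 24 h, then treated at 10 final concentrations serially diluted in medium; vehicle-treated controls. CellTiter-Glo luminescence read after 72 h. Triplicate runs; IC50 from four- or five-parameter logistic curves.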

HCT-116 [9] = experiment: Antiproliferative activity against human HCT-116 cells assessed as reduction in cell viability after 72 hrs by CellTiter Glo assay; format: functional, cell-based; details: HCT-116, 72 h
Outline: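 HCT-116 (ATCC) grown in McCoy's 5A with 10% FCS, 1% L-glutamine, 37 °C, 5% CO2. Seeded 3 × 10³ cells/well; after 24 h treated with 10 final concentrations by serial dilution in medium; vehicle controls; triplicate. Luminescent viability read-out after 72 h, reagent 15 min. IC50 from four- or five-parameter logistic fit of dose-response curves.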

Row | IC50 (HCT-116 [9]) | Compound | Activity (U-87 MG [1]) | Activity (HCT-116 [2]) | Activity (A549 [3]) | Activity (U-87 MG [4]) | Activity (HCT-116 [5]) | Activity (A549 [6]) | IC50 (A549 [7]) | IC50 (U-87 MG [8])
1 |  | C=C(C)[C@@H]1[C@H]2OC(=O)[C@@H]1[C@]1(O)[C@H]3O[C@H]3[C@]3(C[C@@H]([C@H](C)OC(=O)CCCCCCCCCCC)C(=O)O3)[C@]1(C)[C@@H]2O | inactive | inactive | inactive |  |  |  |  | 
2 |  | CO[C@@H](C)[C@@]1(O)C[C@@]2(OC1=O)[C@@H]1O[C@@H]1[C@@]1(O)[C@H]3C(=O)O[C@H]([C@H]3C(C)C)[C@@H](O)[C@]12C | inactive | inactive | inactive |  |  |  |  | 
3 |  | C=C(C)[C@@H]1[C@H]2OC(=O)[C@@H]1[C@]1(O)[C@H]3O[C@H]3[C@]3(CO3)[C@]1(C)[C@@H]2O | inactive | inactive | inactive |  |  |  |  | 
4 |  | C=C(C)[C@@H]1[C@H]2OC(=O)[C@@H]1[C@]1(O)[C@H]3O[C@H]3[C@]3(C[C@H]([C@H](C)OC(=O)CCCCCCCCCCC)C(=O)O3)[C@]1(C)[C@@H]2O | inactive | inactive | inactive |  |  |  |  | 
5 |  | C=C(C)[C@@H]1[C@H]2OC(=O)[C@@H]1[C@]1(O)[C@H]3O[C@H]3[C@]3(CO3)[C@]1(C)[C@@H]2OC(=O)CCCCCCCCCCC | inactive | inactive | inactive | Active | Active | Active |  | 
6 |  | CCCCCCCCCC(=O)O[C@@H]1[C@@H]2OC(=O)[C@@H]([C@@H]2C(C)C)[C@]2(O)[C@H]3O[C@H]3[C@]3(C[C@](O)([C@H](C)OC)C(=O)O3)[C@]12C | inactive | inactive | inactive | Active | Active | Active | 5.8 µM | 0.7 µM
7 |  | C=C(C)[C@@H]1[C@H]2OC(=O)[C@@H]1[C@]1(O)[C@H]3O[C@H]3[C@]3(C[C@H]([C@H](C)OC(=O)CCCCCCCCCCCCCCC)C(=O)O3)[C@]1(C)[C@@H]2O | inactive | inactive | inactive |  |  |  |  | 
8 | 56.6 µM | COc1cccc2c1C(=O)c1c(O)c3c(c(O)c1C2=O)C[C@@](O)(C(=O)CO)C[C@@H]3O[C@H]1C[C@H](N)[C@H](O)[C@H](C)O1 [DOXORUBICIN] |  |  |  |  |  |  | 90 µM | 99.6 µM
9 |  | C=C(C)[C@@H]1[C@H]2OC(=O)[C@@H]1[C@]1(O)[C@H]3O[C@H]3[C@]3(C[C@H]([C@H](C)OC(=O)CCCCCCCCCCCCC)C(=O)O3)[C@]1(C)[C@@H]2O | inactive | inactive | inactive |  |  |  |  | 
10 |  | C=C(C)[C@@H]1[C@H]2OC(=O)[C@@H]1[C@]1(O)[C@H]3O[C@H]3[C@]3(C[C@](O)([C@H](C)OC)C(=O)O3)[C@]1(C)[C@@H]2O | inactive | inactive | inactive |  |  |  |  | 
11 |  | C=C(C)[C@@H]1[C@H]2OC(=O)[C@@H]1[C@]1(O)[C@H]3O[C@H]3[C@]3(C[C@H]([C@H](C)OC(=O)CCCCCCCCC)C(=O)O3)[C@]1(C)[C@@H]2O | inactive | inactive | inactive |  |  |  |  | 
12 |  | C=C(C)[C@@H]1[C@H]2OC(=O)[C@@H]1[C@]1(O)[C@H]3O[C@H]3[C@]3(C[C@@H]([C@H](C)O)C(=O)O3)[C@]1(C)[C@@H]2OC(=O)CCCCCCCCCCC | inactive | inactive | inactive | Active | Active | Active | 5.8 µM | 0.7 µM
13 |  | C=C(C)[C@@H]1[C@H]2OC(=O)[C@@H]1[C@]1(O)[C@H]3O[C@H]3[C@]3(C[C@@H]([C@H](C)O)C(=O)O3)[C@]1(C)[C@@H]2O | inactive | inactive | inactive |  |  |  |  | 
14 |  | C=C(C)[C@@H]1[C@H]2OC(=O)[C@@H]1[C@]1(O)[C@H]3O[C@H]3[C@]3(C/C(=C\C)C(=O)O3)[C@]1(C)[C@@H]2O | inactive | inactive | inactive |  |  |  |  | 
15 |  | C=C(C)[C@@H]1[C@H]2OC(=O)[C@@H]1[C@]1(O)[C@H]3O[C@H]3[C@]3(C[C@@H]([C@H](C)OC(=O)CCCCCCCCC)C(=O)O3)[C@]1(C)[C@@H]2O | inactive | inactive | inactive |  |  |  |  | 

Source: ChEMBL document CHEMBL4699550, “Isolation of Picrotoxanes from Austrobuxus carunculatus Using Taxonomy-Based Molecular Networking” (J Nat Prod, 2020)
